From PubChem BioAssay
In the library only some 4% were active in any assay of this set; here they are far more common.
DAGLB inhibitor: blocks human DAGLB lipase activity. inhibition, % at 5.17 µM. 0.059% of 340,000 active. Q8NCG7. HEK293T DAGLB membrane lysate, EnzChek fluorogenic substrate. AID 504411; in the data active = inhibition above about 34%
MPTP block: blocks calcium-induced mitochondrial swelling | AID 602449 | isolated mouse mitochondria, Ca2+ swelling absorbance, 30 min | 1.4% of 360,000 active | inhibition, % at 10 µM;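 active = inhibition of 50% or more, scaled per plate between neutral and stimulator controls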
TAAR1 antagonist: antagonists of human TAAR1; CHO RD-HGA16 TAAR1, Fluo-8 calcium fluorescence, antagonist; 1.5% of 360,000 active; inhibition, % at 3 µM; AID 624466; Q96RJ0;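 active = inhibition above a per-plate cutoff, the mean inhibition of test compounds on that plate plus 3 SD, cut at about 49% in these data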
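Assay system: RD-HGA16 CHO cells with stable hTAAR1 and Gα16 / Reagent: EC80 β-phenethylamine stimulus / Doses: 3 µM, single point / Timing: dye loading 75 min at 37 °C, then 30 min room temperature / Measured by: Fluo-8 intracellular calcium dye fluorescence, real-time kinetic reads / Controls: vehicle wells and EC80 agonist wells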
GPR7 antag: antagonists of human GPR7 (neuropeptides B/W receptor 1). P48145. GPR7-expressing cells, fluorescence antagonist assay. inhibition, % at 4.4 µM. 1.1% of 290,000 active; in the data active = inhibition above about 16%, passing the limit was not always enough;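 note: cells stimulated with the agonist NPW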
Target sequence (P48145 whole entry, looked up): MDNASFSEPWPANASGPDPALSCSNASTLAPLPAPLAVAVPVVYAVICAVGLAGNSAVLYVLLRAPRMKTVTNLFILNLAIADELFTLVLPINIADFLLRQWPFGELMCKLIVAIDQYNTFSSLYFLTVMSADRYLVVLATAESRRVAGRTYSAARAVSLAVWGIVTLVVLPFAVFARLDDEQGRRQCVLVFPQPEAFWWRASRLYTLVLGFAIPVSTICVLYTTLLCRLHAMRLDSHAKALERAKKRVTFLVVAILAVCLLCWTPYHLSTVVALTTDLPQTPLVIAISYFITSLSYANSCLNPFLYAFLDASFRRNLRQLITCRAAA
TAAR1 ag: human TAAR1 agonism | CHO RD-HGA16 TAAR1, Fluo-8 calcium fluorescence; vehicle wells 0%, saturating PEA agonist 100% | activation, % at 3 µM | Q96RJ0 | 0.99% of 360,000 active | AID 624467;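 active = activation above the mean activation of all test compounds in the run plus 3 SD, cut at about 38% in these data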
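Repeats: no replicates (n 1) | Material: CHO-derived RD-HGA16 cells with stable Gα16 and human TAAR1 | Technique: Kinetic Fluo-8 calcium fluorescence | Schedule: 17-24 h seeding, 75 min 37 °C dye, 30 min RT | Evaluation: % activation from peak over basal fluorescence ratio, DMSO-to-PEA scaled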
Numbers stand for hits; 0 = inactive; - = no result given.

SMILES	DAGLB inhibitor	MPTP block	TAAR1 antagonist	GPR7 antag	TAAR1 ag
Cc1sc2ncnc(N3CCC(C(=O)Nc4ccc(Cl)c(Cl)c4)CC3)c2c1C	0	0	0	-	0
O=C(CSCc1ccc(Br)cc1)NCCc1ccccc1	0	0	0	0	40.4
COC(=O)c1cnc(Nc2nc(C(N)Cc3ccc(Cl)cc3)cs2)nc1C(F)(F)F (centres undefined)	-	0	0	-	0
CSc1ncnc2c1ccn2CC(=O)Nc1ccc(C)c(C)c1	0	0	0	-	43.2
O=C(Cn1nc(-c2ccccc2)ccc1=O)Nc1ccc(N2CCN(C(=O)c3ccccc3)CC2)cc1	0	0	0	19.8	0
CC(=O)c1cccc(-c2ccnc3c2CC(C(=O)NCc2ccco2)O3)c1 (centres undefined)	-	0	0	-	0
C[C@H](O)[C@@H]1CN2CCc3c([nH]c4ccccc34)[C@@H]2C[C@@H]1N(C)C(=S)NCCc1ccccc1	-	0	66	-	78
Nc1c(CNCc2nnn(Cc3ccccc3)c2N)nnn1Cc1ccccc1	0	0	0	-	0
COc1cc(CNC(C)(C)CO)cc(Br)c1OCc1ccc(Cl)cc1	0	0	0	37.1	0
CCOC(=O)C1CCCN(C(=O)CCCn2nnnc2CN2CCOCC2)C1 (centres undefined)	0	0	0	0	39.6
COc1ccc(-n2c(SCC(=O)O)nc3sc4c(c3c2=O)CCCC4)cc1	0	0	0	0	0
C[C@H]1CN([C@@H](C)CO)C(=O)c2cccc(NC(=O)c3nc4ccccc4s3)c2O[C@H]1CN(C)C(=O)Nc1ccc(F)cc1	0	0	55.3	-	0
C=CCC[C@@H](Cc1ccc(F)cc1)C(=O)OC[C@@H]1CCCN1C(=O)[C@@H](CC=C)CC(=O)N(CCO)Cc1ccccc1	0	0	57.4	-	0
COC(=O)c1cc(=O)nc(NN=C(C)C)s1	-	-	0	-	0
O=C(NCc1cccs1)c1cc(-c2ccc(O)cc2)on1	0	0	0	0	40.8
CCCCN(C=O)c1c(CC)nc2c(OCCOc3ccc(F)cc3)cccn12	-	0	0	-	0
CCOC(=O)C1CCCN(CC(=O)c2ccc(F)cc2)C1 (centres undefined)	0	0	54.0	0	57.5
CN(c1ccc(C(=O)Nc2cccc(O)c2)cc1)S(=O)(=O)c1ccccc1	0	0	0	0	0
O=C(NCCc1cn2ccccc2n1)C1CCCCC1	0	0	0	19.4	0
NC(CCc1ccccc1)c1csc(Nc2nncc3ccccc23)n1 (centres undefined)	-	0	0	-	0
c1ccc(CNc2ccccn2)cc1	0	0	0	0	0
O=C(N[C@H](C(=O)N1CCC[C@H]1C(=O)NC1CCCC1)C1CCCCC1)C1CC1	-	-	0	-	0
COc1cc(OC)c(C(=O)OCC(=O)c2ccc3c(c2)NC(=O)CO3)cc1OC	0	0	0	-	0
COc1ccc(-c2csc(NC(=O)Cc3ccccc3F)n2)cc1OC	0	0	0	0	0
CCO[C@@H]1OC(C(=O)N2CCN(Cc3ccccc3)CC2)=C[C@H](c2ccc(Br)cc2)[C@H]1CCCO	0	0	49	0	0
SMILES	DAGLB inhibitor	MPTP block	TAAR1 antagonist	GPR7 antag	TAAR1 ag
CCn1c(=O)c(C(=O)Nc2nc3ccccc3[nH]2)c(O)c2ccccc21	0	0	92.6	0	0
CC(C)(C)c1ccc(C(=O)CCC(=O)OCC(=O)NCCc2ccc(S(N)(=O)=O)cc2)cc1	0	0	62.5	-	0
CC(C)C[C@H](NC(=O)c1[nH]cnc1C(=O)Nc1ccc(CNC(=O)OC(C)(C)C)cc1)C(=O)OCc1ccccc1	0	0	53	-	0
Cc1ccsc1C(=O)C1CCCN(Cc2cccn2-c2ccc(Cl)cn2)C1 (centres undefined)	0	0	0	39.5	0
CCOC(=O)C1CCCN(C(=O)Cc2c(C(=O)O)[nH]c3ccccc23)C1 (centres undefined)	0	0	0	0	39
Nc1nc(Cl)cc(NCCc2ccc(O)cc2)n1	0	0	0	0	0
O=[N+]([O-])c1cccc(I)c1	-	-	0	-	0
COC(=O)[C@]12C[C@H](CC(=O)NCc3cccc(C(F)(F)F)c3)C(=O)N(Cc3ccccc3)C1=C[C@H](C(C)C)O[C@@H]2C1CC1	-	-	0	-	0
COCCN1C(=O)/C(=C/c2ccc(OCc3ccc(C(=O)O)cc3)c(OC)c2)SC1=Nc1ccccc1	0	0	72.9	0	0
CCc1c(-c2ccccc2F)ncn1CCc1ccccc1OC	-	-	0	-	0
COc1ccccc1Cc1c(-c2cccc(Br)c2)nc2c(C)cc(Br)cn12	-	0	0	-	0
O=C(Nc1ccc(N2CCOCC2)cc1)c1cc(-c2ccncc2)nc2ccccc12	0	0	0	0	0
CCc1ccc(N2C=C(C(=O)OC)C(c3ccc(OC)cc3)C(C#N)=C2N)cc1 (centres undefined)	-	0	59.1	-	0
Cn1c(CC(=O)Nc2ccc(Cl)c(Cl)c2)nnc1SCC(=O)NCc1ccccc1	0	0	0	0	37.7
O=c1cc(-c2ccccc2Cl)oc2ccc([N+](=O)[O-])c(O)c12	0	0	0	0	0
C=CCc1cccc(/C=N/NC(=O)c2ccccc2OC)c1O	0	0	0	18.9	0
Cn1c(N)c(C(=O)COC(=O)Cc2ccsc2)c(=O)n(C)c1=O	0	0	0	19.8	0
O=C(c1cc(COc2ccc(F)cc2Cl)on1)N1CCC(c2ccncc2)CC1	0	0	0	0	0
CCOc1ccc(C(C)=O)cc1COC(=O)c1ccc2c(c1)NC(=O)CS2	0	0	51.6	-	0
CCC/C(O)=C1\C(=O)CC(C)(C)CC1=Nc1ccc(OC)cc1OC	0	0	0	16.2	0
Cc1[nH]c2ccccc2c1CC(=O)Nc1ccc(N(C)c2cccnc2)c(-c2cccc(Cl)c2)c1	-	-	0	-	0
COc1cc(/C=C(\C#N)c2nc3ccc(C)cc3[nH]2)cc([N+](=O)[O-])c1O	0	0	0	0	0
CC1CCCN(C(=O)Nc2ccc([N+](=O)[O-])cc2)C1 (centres undefined)	-	-	0	-	0
Fc1cccc(C2NN=C(c3ccccc3)S2)c1 (centres undefined)	0	0	0	0	0
CC(=O)C1=C(C)NC(=S)NC1c1ccccc1 (centres undefined)	-	-	0	-	0
COc1ccc(NS(=O)(=O)c2ccc(C(=O)N(C)Cc3ccc(C)o3)cc2)cc1	0	0	0	-	49.4
COC(=O)[C@]12C[C@H](CC(=O)N3CCN(C(=O)c4ccco4)CC3)C(=O)N(Cc3ccccc3)C1=C[C@H](C(C)C)O[C@@H]2C1CC1	-	-	0	-	0
COc1ccc(Cl)cc1NC(=O)CN(C)C(=O)c1cc2c(s1)CCCC2	0	0	0	-	0
Cc1cc(C(=O)Nc2cccc3c2O[C@H](CN(C)CC2CC2)[C@@H](C)CN([C@H](C)CO)C3=O)n(C)n1	0	0	0	-	43.0
O=C(O)c1cccc(-n2nnnc2SCc2ccccn2)c1	0	0	0	19	0
